Experimental data published in ChEMBL document CHEMBL5230169, “QSAR, structure-based pharmacophore modelling and biological evaluation of novel platelet ADP receptor (P2Y12) antagonist” (RSC Med Chem, 2023).

Tests used:
Type in all cases: cell-based
[1] = target: P2Y purinoceptor 12 (Homo sapiens) (UniProt Q9H244); assay: Antagonist activity at P2Y12 receptor in human blood platelets assessed as inhibition of ADP-induced platelet aggregation at 0.1 uM compound preincubated with blood for 5 mins prior to ADP addition by electrode aggregometry assay
Chain of P2Y purinoceptor 12 (Homo sapiens) (Q9H244 whole entry): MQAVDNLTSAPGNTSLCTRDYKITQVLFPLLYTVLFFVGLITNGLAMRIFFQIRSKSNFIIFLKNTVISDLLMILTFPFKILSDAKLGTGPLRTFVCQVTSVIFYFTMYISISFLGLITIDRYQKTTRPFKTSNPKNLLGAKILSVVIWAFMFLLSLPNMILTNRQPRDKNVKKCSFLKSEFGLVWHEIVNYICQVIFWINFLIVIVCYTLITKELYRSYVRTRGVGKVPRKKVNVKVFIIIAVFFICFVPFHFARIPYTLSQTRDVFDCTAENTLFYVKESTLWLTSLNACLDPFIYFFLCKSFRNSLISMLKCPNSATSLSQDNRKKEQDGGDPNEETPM
How it was run: (§1)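 Fresh hirudin-anticoagulated human whole blood from volunteers free of medication for seven days, tested within two hours of venepuncture. 300 μL blood mixed with 300 μL pre-warmed isotonic saline containing compound (0, 0.1, 1, 10 or 100 μM final) or vehicle (1% DMSO final). Incubated 5 min at 37 °C, then 20 μL 0.2 mM ADP added.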

[2] = target: P2Y purinoceptor 12 (Homo sapiens) (UniProt Q9H244); assay: Antagonist activity at P2Y12 receptor in human blood platelets assessed as inhibition of ADP-induced platelet aggregation at 10 uM compound preincubated with blood for 5 mins prior to ADP addition by electrode aggregometry assay; settings: filed as antagonist; how it was run: as §1
[3] = target: P2Y purinoceptor 12 (Homo sapiens) (UniProt Q9H244); assay: Antagonist activity at P2Y12 receptor in human blood platelets assessed as inhibition of ADP-induced platelet aggregation at 1 uM compound preincubated with blood for 5 mins prior to ADP addition by electrode aggregometry assay; how it was run: as §1

Row | inhibition [1] | inhibition [2] | inhibition [3] | SMILES
1 | 4.75% | 41.1% | 22.8% | O=C(CCCCCCCC(=O)Nc1ccc2[nH]c3ccccc3c(=O)c2c1)Nc1ccc2[nH]c3ccccc3c(=O)c2c1
2 | 22.3% | 57.8% | 33.6% | O=C(CCC(=O)Nc1ccc2[nH]c3ccccc3c(=O)c2c1)Nc1ccc2[nH]c3ccccc3c(=O)c2c1
3 | 37% | 61.8% | 38.2% | CCOC(=O)c1cc(NC(=O)c2cc(NC(=O)c3cc(NC(=O)c4c(-c5ccccc5)noc4C)cn3C)cn2C)cn1C
